{"data": "Results pooled from the literature", "note": "Lines come from different studies, so protocols differ."}
{"SMILES": "CNC(=O)c1c(C)oc2cc(Oc3ncnc4cc(OC)c(OC)cc34)ccc12", "test system": "Sprague-Dawley rat, plasma", "conditions": "oral, 1 mg/kg, single dose", "measurement": "CL/F", "result": "3.5 mL/min/kg"}
{"SMILES": "Oc1cc(O)cc(-c2cc3ccc(O)cc3o2)c1", "test system": "male rat, plasma", "conditions": "intravenous, 5 mg/kg", "measurement": "clearance", "result": "89.5 mL/min/kg"}
{"SMILES": "COCCOC(=O)C1=C(C)NC(C)=C(C(=O)OC(C)C)C1c1cccc([N+](=O)[O-])c1 (centres unmarked)", "test system": "male Sprague-Dawley rat, plasma", "conditions": "intravenous, 3 mg/kg", "measurement": "clearance", "result": "0.025 mL/min/kg"}
{"SMILES": "Oc1c(-n2ccnn2)cnn1-c1cc(N2CCOCC2)ncn1", "test system": "male rat, blood", "conditions": "intravenous, 5 mg/kg", "measurement": "clearance", "result": "18.3 mL/min/kg"}
{"SMILES": "CCCC[C@@H]1NC(=O)[C@H](Cc2ccc(O)cc2)NC(=O)[C@@H]2CCCN2C(=O)[C@H](CC(=O)O)NC(=O)[C@H](C)NC(=O)[C@H](Cc2ccccc2)NC(=O)[C@@H]2CSCCC(=O)N3CN(CN(C3)C(=O)CCSC[C@@H](C(=O)N[C@@H](C)C(N)=O)NC1=O)C(=O)CCSC[C@H](NC(C)=O)C(=O)N[C@@H](CC(C)(C)C)C(=O)N1CCC[C@H]1C(=O)N[C@@H](CCC(=O)O)C(=O)N[C@H](CCCCNC(=O)CCc1cn(CCOCCOCCOCCOCCOCCOCCOCCOCCOCCOCCNC(=O)CCOCCN(CCOCCC(=O)NCCOCCOCCOCCOCCOCCOCCOCCOCCOCCOCCn3cc(CCC(=O)NCCCC[C@H]4NC(=O)[C@H](CCC(=O)O)NC(=O)[C@@H]5CCCN5C(=O)[C@H](CC(C)(C)C)NC(=O)[C@@H](NC(C)=O)CSCCC(=O)N5CN6CN(C5)C(=O)CCSC[C@H](NC(=O)[C@H](Cc5ccc(O)cc5)NC(=O)[C@@H]5CCCN5C4=O)C(=O)N[C@@H](Cc4ccccc4)C(=O)N[C@@H](C)C(=O)N[C@@H](CC(=O)O)C(=O)N4CCC[C@H]4C(=O)N[C@@H](Cc4ccc(O)cc4)C(=O)N[C@@H](CCCC)C(=O)N[C@H](C(=O)N[C@@H](C)C(N)=O)CSCCC6=O)nn3)CCOCCC(=O)NCCOCCOCCOCCOCCOCCOCCOCCOCCOCCOCCn3cc(CCC(=O)N[C@H]4CSCCC(=O)N5CN6CN(C5)C(=O)CCSC[C@H](NC(=O)[C@@H](CC(=O)O)NC(=O)[C@H](Cc5cccc7ccccc57)NC(=O)[C@@H]5CCCN5C4=O)C(=O)N[C@@H](CCSC)C(=O)N[C@@H](CCCCNC(=N)N)C(=O)N[C@@H](CC(=O)O)C(=O)N[C@@H](Cc4c[nH]c5ccccc45)C(=O)N[C@@H](CO)C(=O)N[C@@H]([C@@H](C)O)C(=O)N4CCC[C@H]4C(=O)N4C[C@H](O)C[C@H]4C(=O)N[C@@H](Cc4c[nH]c5ccccc45)C(=O)N[C@H](C(N)=O)CSCCC6=O)nn3)nn1)C(=O)N1CCC[C@H]1C(=O)N[C@@H](Cc1ccc(O)cc1)C(=O)N2", "test system": "rat, plasma", "conditions": "intravenous, 2 mg/kg", "measurement": "clearance", "result": "12 mL/min/kg"}
{"SMILES": "Oc1c(Br)cc(Cl)c2cccnc12", "test system": "Sprague-Dawley rat, plasma", "conditions": "oral, 20 mg/kg", "measurement": "CL/F", "result": "85 mL/min/kg"}
{"SMILES": "C=CC(=O)Nc1cc(Nc2nccc(Nc3cc(Cl)c(F)cc3C(C)(C)O)n2)c(OC)cc1N1CC[C@@H](N(C)C)C1", "test system": "Wistar rat, plasma", "conditions": "intravenous, 3 mg/kg", "measurement": "clearance", "result": "30.8 mL/min/kg"}
{"SMILES": "C#Cc1cccc(Nc2ncnc3cc(OCCOC)c(OCCOC)cc23)c1", "test system": "male Sprague-Dawley rat, plasma", "conditions": "oral, 12 mg/kg, single dose", "measurement": "CL/F", "result": "22 mL/min/kg"}
